Assays:
Cannabinoid receptor 1 = Cannabinoid receptor 1 (Homo sapiens, UniProt P21554); experiment: biochemical; assay type: cell-based, CHO
Homo sapiens = species: Homo sapiens; experiment: Selectivity index, ratio of Ki for human CB1 receptor to KI for human CB2 receptor
Cannabinoid receptor 2 [1] = biological target: T1, Cannabinoid receptor 2 (Homo sapiens, UniProt P34972); experiment: Displacement of [3H]CP55940 from human CB2 receptor expressed in CHO cells incubated for 1 hr; assay type: cell-based
T1 sequence (P34972 whole entry): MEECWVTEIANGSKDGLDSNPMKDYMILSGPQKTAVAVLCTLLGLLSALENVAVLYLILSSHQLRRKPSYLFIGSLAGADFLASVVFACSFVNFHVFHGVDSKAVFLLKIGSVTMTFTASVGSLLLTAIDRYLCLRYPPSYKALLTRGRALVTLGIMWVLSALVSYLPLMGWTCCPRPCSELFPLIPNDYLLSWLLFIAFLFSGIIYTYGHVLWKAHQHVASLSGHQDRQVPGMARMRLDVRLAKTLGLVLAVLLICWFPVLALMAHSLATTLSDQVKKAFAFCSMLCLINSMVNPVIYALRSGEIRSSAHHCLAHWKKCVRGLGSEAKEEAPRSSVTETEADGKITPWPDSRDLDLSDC

Cannabinoid receptor 2 [2] = biological target: T1, Cannabinoid receptor 2; experiment: Inverse agonist activity at human CB2 receptor expressed in CHO cells assessed as increase in forskolin-induced cAMP accumulation incubated for 45 mins by TR-FRET method based LANCE cAMP assay; assay type: functional, cell-based
Bone marrow cell [3] = experiment: Inhibition of osteoclastogenesis in human mononuclear bone marrow cells incubated for 3 weeks at 37 degC by osteoclast formation assay; assay type: functional, cell-based
In short: (§1)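 Nonadherent human marrow mononuclear cells from healthy donors, 2×10^5 per well, in MEM with 20% horse serum, 10 ng/mL M-CSF and 25 ng/mL RANKL (legend states RANKL 50 ng/mL). Compounds present throughout, with drug-containing half-medium changes twice weekly; 3 weeks at 37 °C, 5% CO2. 23c6 antibody stain; 23c6+ cells with ≥3 nuclei counted; triplicate, mean ± SD.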

PBMC = experiment: Toxicity against human PBMC assessed effect on cell viability at 1 to 10 uM incubated for 72 hrs by trypan blue dye exclusion method; assay type: cell-based
In short: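 PBMC from healthy medication-free donors, isolated on Ficoll-Hypaque, washed in ice-cold PBS. Cells held in medium with 10% inactivated FBS and 2 mM glutamine (5×10^5/mL; legend 10^5 cells/well). Compounds come from a 50 mM DMSO stock, final DMSO 0.02%, exposure 72 h. Viability read by trypan blue exclusion; three assays, mean ± SD.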

Bone marrow cell [4] = experiment: Inhibition of osteoclastogenesis in human mononuclear bone marrow cells at 10 uM incubated for 3 weeks at 37 degC by osteoclast formation assay; assay type: functional; details: 504 h
In short: as §1

Bone marrow cell [5] = experiment: Inhibition of osteoclastogenesis in human mononuclear bone marrow cells at 1 uM incubated for 3 weeks at 37 degC by osteoclast formation assay; assay type: functional; details: 504 h
In short: as §1

Bone marrow cell [6] = experiment: Inhibition of osteoclastogenesis in human mononuclear bone marrow cells at 0.1 uM incubated for 3 weeks at 37 degC by osteoclast formation assay; assay type: functional; details: 504 h
In short: as §1

Chain of Cannabinoid receptor 1 (P21554 whole entry): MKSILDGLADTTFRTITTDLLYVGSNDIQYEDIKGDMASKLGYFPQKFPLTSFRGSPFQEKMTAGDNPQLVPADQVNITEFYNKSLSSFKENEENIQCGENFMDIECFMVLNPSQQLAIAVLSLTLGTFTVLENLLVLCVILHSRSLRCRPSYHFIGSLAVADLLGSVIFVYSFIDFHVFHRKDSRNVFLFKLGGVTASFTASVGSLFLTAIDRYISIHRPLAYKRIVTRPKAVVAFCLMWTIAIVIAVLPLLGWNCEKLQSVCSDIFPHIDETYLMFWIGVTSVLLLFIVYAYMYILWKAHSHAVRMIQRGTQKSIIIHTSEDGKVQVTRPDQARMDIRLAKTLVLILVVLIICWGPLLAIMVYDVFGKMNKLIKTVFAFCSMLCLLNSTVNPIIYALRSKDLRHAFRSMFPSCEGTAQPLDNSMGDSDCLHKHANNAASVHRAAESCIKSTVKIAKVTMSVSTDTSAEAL

Row | Structure (SMILES) | Ki (Cannabinoid receptor 1) [µM] | Ratio Ki (Homo sapiens) | Ki (Cannabinoid receptor 2 [1]) [µM] | other results
1 | CCN(CC)c1ccc(C(NC(=O)c2ccccc2)NC(=O)c2ccccc2)cc1 | > 20 | > 29 |  | 
2 | CCCCCC(=O)NC(NC(=O)CCCCC)c1ccc(N(CC)CC)cc1 | > 20 | > 800 |  | EC50 (Cannabinoid receptor 2 [2]): 0.0134 µM
3 | CCCCCCCCCC(=O)NC(NC(=O)CCCCCCCCC)c1ccc(N(CC)CC)cc1 | > 20 |  |  | 
4 | CCCCCC(NC(=O)Cc1ccccc1)NC(=O)Cc1ccccc1 | > 20 |  |  | 
5 | CCN(CC)c1ccc(C(NC(=O)C(C)C)NC(=O)C(C)C)cc1 | > 20 |  |  | 
6 | O=C(Cc1ccc(C(F)(F)F)cc1)NC(NC(=O)Cc1ccc(C(F)(F)F)cc1)c1ccc(F)cc1 |  |  | > 20 | 
7 | O=C(Cc1ccccc1)NC(/C=C/c1ccccc1)NC(=O)Cc1ccccc1 | > 20 |  |  | 
8 | O=C(Cc1ccc(Cl)cc1)NC(NC(=O)Cc1ccc(Cl)cc1)c1ccc(Cl)cc1 | > 20 | > 130 |  | 
9 | O=C(Cc1ccc(Cl)cc1)NC(NC(=O)Cc1ccc(Cl)cc1)c1ccc(F)cc1 |  |  | > 20 | 
10 | O=C(Cc1ccc(Cl)cc1)NC(NC(=O)Cc1ccc(Cl)cc1)c1ccccc1C(F)(F)F | > 20 | > 127 |  | 
11 | O=C(Cc1ccc(C(F)(F)F)cc1)NC(NC(=O)Cc1ccc(C(F)(F)F)cc1)c1ccc(C(F)(F)F)cc1 |  |  | > 20 | 
12 | O=C(Cc1ccc(Cl)cc1)NC(NC(=O)Cc1ccc(Cl)cc1)c1ccccc1 |  |  | > 20 | 
13 | COc1ccc(C(NC(=O)Cc2ccc(C(F)(F)F)cc2)NC(=O)Cc2ccc(C(F)(F)F)cc2)cc1 |  |  | > 20 | 
14 | COc1ccc(C(NC(=O)Cc2ccc(Cl)cc2)NC(=O)Cc2ccc(Cl)cc2)cc1 | > 20 | > 65 |  | 
15 | Cc1ccc(Cn2nc(C(=O)NC3C4(C)CCC(C4)C3(C)C)cc2-c2ccc(Cl)c(C)c2)cc1 (centres undefined) |  |  |  | inhibition (Bone marrow cell [3]): Dose-dependent effect
16 | Cc1ccc(Cn2nc(C(=O)N[C@@H]3C(C)(C)[C@@H]4CC[C@@]3(C)C4)cc2-c2ccc(Cl)c(C)c2)cc1 [SR-144528] |  |  |  | Activity (PBMC): Non-toxic
17 | CCN(CC)c1ccc(C(NC(=O)C(C)(C)C)NC(=O)C(C)(C)C)cc1 | > 20 |  |  | 
18 | CCN(CC)c1ccc(C(NC(=O)/C=C/c2ccccc2)NC(=O)/C=C/c2ccccc2)cc1 | > 20 | > 119 | 0.167 | 
19 | CCN(CC)c1ccc(C(NC(=O)CCc2ccccc2)NC(=O)CCc2ccccc2)cc1 | > 20 |  | 0.213 | 
20 | CCCCCCCC(=O)NC(NC(=O)CCCCCCC)c1ccc(N(CC)CC)cc1 | > 20 | > 136 |  | 
21 | O=C(Cc1ccc(C(F)(F)F)cc1)NC(NC(=O)Cc1ccc(C(F)(F)F)cc1)c1ccccc1 |  |  | > 20 | 
22 | O=C(Cc1ccc(C(F)(F)F)cc1)NC(NC(=O)Cc1ccc(C(F)(F)F)cc1)c1ccccc1F |  |  | > 20 | 
23 | O=C(Cc1ccc(Cl)cc1)NC(NC(=O)Cc1ccc(Cl)cc1)c1ccc([N+](=O)[O-])cc1 |  |  | > 20 | 
24 | O=C(Cc1ccccc1)NC(CCc1ccccc1)NC(=O)Cc1ccccc1 | > 20 |  |  | 
25 | Cc1ccc(C(NC(=O)Cc2ccc(Cl)cc2)NC(=O)Cc2ccc(Cl)cc2)cc1 | > 20 | > 43 |  | 
26 | O=C(Cc1ccccc1)NC(NC(=O)Cc1ccccc1)c1ccc(N(Cc2ccccc2)Cc2ccccc2)cc1 | > 20 | > 99 | 0.203 | 
27 | CCCCC(=O)NC(NC(=O)CCCC)c1ccc(N(CC)CC)cc1 | > 20 | > 109 |  | 

The next lines start with results.

Row | Ki (Cannabinoid receptor 1) [µM] | Ratio Ki (Homo sapiens) | Ki (Cannabinoid receptor 2 [1]) [µM] | Structure (SMILES) | other results
28 |  |  | 12.6 | Nc1ccc(C(NC(=O)Cc2ccccc2)NC(=O)Cc2ccccc2)cc1 | 
29 | > 20 | > 198 |  | O=C(Cc1ccc(Cl)cc1)NC(NC(=O)Cc1ccc(Cl)cc1)c1ccc(C(F)(F)F)cc1 | 
30 | > 20 | > 281 | 0.071 | O=C(Cc1ccccc1)NC(NC(=O)Cc1ccccc1)c1ccc(N2CCCC2)cc1 | EC50 (Cannabinoid receptor 2 [2]): 0.0171 µM
31 | > 20 | > 26 |  | COc1ccc(C(NC(=O)Cc2ccccc2)NC(=O)Cc2ccccc2)cc1 | 
32 | > 20 | > 26 |  | CN(C)c1ccc(C(NC(=O)Cc2ccccc2)NC(=O)Cc2ccccc2)cc1 | inhibition (Bone marrow cell [3]): Dose-dependent effect; EC50 (Cannabinoid receptor 2 [2]): 0.159 µM; Activity (PBMC): Non-toxic
33 | > 20 | > 90 |  | CCCCN(CCCC)c1ccc(C(NC(=O)Cc2ccccc2)NC(=O)Cc2ccccc2)cc1 | 
34 |  |  | > 20 | O=C(Cc1ccccc1)NC(NC(=O)Cc1ccccc1)c1ccc([N+](=O)[O-])cc1 | 
35 | > 20 |  |  | CC(C)c1ccc(C(NC(=O)Cc2ccccc2)NC(=O)Cc2ccccc2)cc1 | inhibition (Bone marrow cell [3]): Dose-dependent effect; EC50 (Cannabinoid receptor 2 [2]): 0.00411 µM; Activity (PBMC): Non-toxic
36 | > 20 |  | > 20 | O=C(Cc1ccccc1)NC(Cc1ccccc1)NC(=O)Cc1ccccc1 | 
37 | > 20 | > 34 |  | O=C(Cc1ccccc1)NC(NC(=O)Cc1ccccc1)c1ccc(C(F)(F)F)cc1 | 
38 | > 20 | > 313 |  | CCN(CC)c1ccc(C(NC(=O)Cc2ccccc2)NC(=O)Cc2ccccc2)cc1 | inhibition at 10 µM (Bone marrow cell [4]): 84%; inhibition at 1 µM (Bone marrow cell [5]): 79%; inhibition at 0.1 µM (Bone marrow cell [6]): 72%; inhibition (Bone marrow cell [3]): Dose-dependent effect; EC50 (Cannabinoid receptor 2 [2]): 0.00573 µM; Activity (PBMC): Non-toxic
39 | > 20 |  | 0.022 | CCCN(CCC)c1ccc(C(NC(=O)Cc2ccccc2)NC(=O)Cc2ccccc2)cc1 | EC50 (Cannabinoid receptor 2 [2]): 0.0283 µM
40 | > 20 |  |  | CC(C)Oc1ccc(C(NC(=O)Cc2ccccc2)NC(=O)Cc2ccccc2)cc1 | inhibition (Bone marrow cell [3]): Dose-dependent effect; Activity (PBMC): Non-toxic
41 |  |  | > 20 | O=C(Cc1ccc(C(F)(F)F)cc1)NC(NC(=O)Cc1ccc(C(F)(F)F)cc1)c1ccc(Cl)cc1 | 
42 | > 20 | > 34 |  | O=C(Cc1ccccc1)NC(NC(=O)Cc1ccccc1)c1ccc(N2CCCCC2)cc1 | 
43 |  |  | > 20 | Cc1ccc(C(NC(=O)Cc2ccc(C(F)(F)F)cc2)NC(=O)Cc2ccc(C(F)(F)F)cc2)cc1 | 
